This note sets out measurements from PubChem BioAssay.

The nature of assay [1]: inhibitors of TNFa-induced NFkB p65 translocation, primary screen, imaging, HUVEC, MLSMR starter and 10KST1 sets (AID 438;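 active = inhibition above 20% together with a positive visual image hit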;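 also: compound added about 3h40 before a 20 min TNFalpha stimulation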;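 as to inhibition: signal is the nuclear over cytoplasmic p65 intensity ratio per well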). The conditions noted are these: HUVEC TNFa-induced p65 nuclear translocation; cell count: measured here: nuclei count (cytotoxicity indicator), at 2.08 µM; inhibition: at 2 µM, stronger effect = higher value, 0% TNFa-plus-vehicle, 100% no-TNFa wells.
Assay [2] in a line: endothelial E-selectin expression blockers – imaging, HUVEC, immunofluorescence, MLSMR starter and 10KST1 sets, primary screen (AID 487;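 active = visually confirmed hit in the image check and inhibition above 20%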;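 as to inhibition: signal is fraction of cell area covered by stained E-selectin grains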;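 as to nuclei count: 100% = median nuclei count of all wells on the same plate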). The conditions noted are these: HUVEC TNFalpha-induced E-selectin immunofluorescence imaging, at 2 µM; inhibition: stronger effect = higher value; nuclei count: measured here: cell number, toxicity.
A short description of assay [3]: Primary imaging screen for DUSP6 inhibitors that restore phospho-Erk in transfected HeLa cells, chemical complementation (AID 609).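 As to inhibition: phospho-Erk level distribution per well compared with pooled transfected vehicle control wells.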 The note with it: HeLa MKP-3 transfected, phospho-Erk imaging KS statistic, at 10 µM, cells stimulated with TPA for 15 min.
In assay [4] the target is Dual specificity protein phosphatase 6 (Homo sapiens) (UniProt Q16828). The assay is described as above. The note with it: HeLa MKP-3 transfected, phospho-Erk imaging KS statistic; at 10 µM; stronger effect = higher value; cells stimulated with TPA for 15 min.
Assay [5] deals with Voltage-gated potassium channel subunit beta-2 (Rattus norvegicus) (UniProt P62483). Briefly: inhibitors of rat Kvbeta2 reductase activity – biochemical, NADPH fluorescence, primary screen (AID 622;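 active = fluorescence slope higher than the sample average by over 3 SD, cut at about -0.22 in these data, passing the limit was not always enough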;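 also: slope of raw intensity against log time taken from 70 to 1610 s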). The note with it: recombinant KvBeta, 4-cyanobenzaldehyde reduction, at 10 µM, stronger effect = higher value.
Assay [6] has the same target. Briefly: enhancers of rat Kvbeta2 NADPH turnover – biochemical, NADPH fluorescence, primary screen (AID 623;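 active = NADPH fluorescence slope more negative than the mean of all samples by about 3 SD, 99.7% confidence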;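 also: fluorescence intensity change per second fitted from 20 to 320 s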). The note with it: Recombinant KvBeta, NADPH fluorescence decrease slope, 10 min; at 10 µM; stronger effect = lower value.
Assay [7] deals with Alpha-2C adrenergic receptor (Homo sapiens) (UniProt P18825). The assay can be described thus: compounds altering alpha2C-coupled GIRK flux – cell-based, HEK293 alpha2C/GIRK1/2, thallium flux, primary screen (AID 624;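 active = fluorescence slope after compound addition differing from the mean of all screened samples at 99.7% confidence, in either direction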;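 also: slope of fluorescence ratio to pre-addition baseline per second over 15 to 24 s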). The note with it: thallium flux BTC fluorescence, at 10 µM, actives lie on both sides.
Assay [8] in a line: inhibitors of larval lipid processing in zebrafish, primary screen, whole organism, PED6 fluorescence, gall bladder and intestine (AID 686;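 active = a full or partial loss of lipid-probe fluorescence in the fish gall bladder, intestine or both, judged by eye; inactive = no fluorescence loss, or compound toxic to the fish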;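 also: larvae 5 to 7 days old with five fish per well; signal comes from phospholipase A2 cleavage of quenched PED6 carried via bile; overnight exposure to compound and PED6 before scoring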). The note with it: Zebrafish larvae PED6 lipid processing, fluorescence scoring; screened at 20 µM (by protocol). In short, it runs like this:
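Doses: 20 µM single dose. Test system: live zebrafish larvae aged 5-7 days, whole organism. Quantity: five larvae per well. Measured by: By-eye fluorescence microscopy. Reagent: ingested quenched lipid PED6 at 100 nM. Read-out: visual per-well fluorescence inhibition score. Times: overnight exposure of larvae to compound plus PED6.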

Assay [9] can be described thus: loss of swimming-algae plug formation – whole organism, Chlamydomonas reinhardtii, WT vs cilia-less mutant, absorbance, 96-well, primary screen (AID 463189;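 active = inhibition at or above 50% relative to wild type and mutant plate controls; inactive = inhibition below 50%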;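 also: 0% = wild type cc124 cells in DMSO and 100% = ciliumless bld1 mutant cells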). The conditions noted are these: Chlamydomonas reinhardtii gravitaxis, OD600 absorbance, 2 days; at 10 µM; stronger effect = higher value.
The mark [10] stands for this setting: measured here: cell density z-score.
Where [11] appears, read: measured here: nuclear c-Myc green intensity z-score.
Setting [12] is: measured here: nuclear pErk red intensity z-score, stronger effect = higher value.

Calls of active or inactive are those of the source.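 The calls were made as follows, unless noted: active = compounds giving at least 50% inhibition in the cell-based MKP-3 phosphatase rescue imaging test; inactive = the rest.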

Sequence of Dual specificity protein phosphatase 6 (Homo sapiens) (Q16828 whole entry, looked up): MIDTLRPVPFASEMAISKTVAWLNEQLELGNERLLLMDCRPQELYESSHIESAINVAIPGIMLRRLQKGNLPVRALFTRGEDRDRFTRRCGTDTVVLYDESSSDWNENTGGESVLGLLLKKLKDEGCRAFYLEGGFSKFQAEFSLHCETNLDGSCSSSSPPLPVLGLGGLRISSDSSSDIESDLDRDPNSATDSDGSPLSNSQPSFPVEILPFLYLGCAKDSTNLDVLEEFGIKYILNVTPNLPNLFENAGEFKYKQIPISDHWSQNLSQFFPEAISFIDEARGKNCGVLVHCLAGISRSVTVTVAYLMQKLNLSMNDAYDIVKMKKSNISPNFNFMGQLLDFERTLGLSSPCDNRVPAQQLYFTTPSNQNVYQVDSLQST
Sequence of Voltage-gated potassium channel subunit beta-2 (Rattus norvegicus) (P62483 whole entry, looked up): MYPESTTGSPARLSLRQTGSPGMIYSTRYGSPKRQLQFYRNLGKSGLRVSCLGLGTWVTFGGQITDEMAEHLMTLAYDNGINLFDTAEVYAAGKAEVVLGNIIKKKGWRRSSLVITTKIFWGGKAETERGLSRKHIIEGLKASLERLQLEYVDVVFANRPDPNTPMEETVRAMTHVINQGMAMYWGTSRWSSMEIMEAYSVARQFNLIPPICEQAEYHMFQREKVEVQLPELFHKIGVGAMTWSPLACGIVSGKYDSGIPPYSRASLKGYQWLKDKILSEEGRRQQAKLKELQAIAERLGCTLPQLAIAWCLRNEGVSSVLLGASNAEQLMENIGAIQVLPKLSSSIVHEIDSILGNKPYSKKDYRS
Sequence of Alpha-2C adrenergic receptor (Homo sapiens) (P18825 whole entry, looked up): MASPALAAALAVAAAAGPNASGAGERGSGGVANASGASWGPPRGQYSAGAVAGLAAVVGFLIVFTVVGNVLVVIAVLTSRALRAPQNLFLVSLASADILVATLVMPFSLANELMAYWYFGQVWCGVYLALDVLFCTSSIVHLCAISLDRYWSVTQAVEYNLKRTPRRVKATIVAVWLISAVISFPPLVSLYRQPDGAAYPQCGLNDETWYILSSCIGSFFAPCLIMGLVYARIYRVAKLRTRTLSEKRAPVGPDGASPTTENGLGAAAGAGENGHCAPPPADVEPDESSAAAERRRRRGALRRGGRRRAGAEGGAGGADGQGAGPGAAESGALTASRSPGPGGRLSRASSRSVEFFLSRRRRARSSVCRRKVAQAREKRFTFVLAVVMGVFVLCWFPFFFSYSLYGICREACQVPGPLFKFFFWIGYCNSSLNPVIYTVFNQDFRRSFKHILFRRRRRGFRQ

`COc1ccc(C=NCCCN2CCOCC2)cc1`: the cell count in assay [1] stood at 638. In addition, the inhibition in assay [1] was -9.5% (inactive); in assay [2], -363% (inactive); in assay [4], -0.159% (inactive); in assay [9] it was -6.33% (inactive). The same compound returned a nuclei count in [2] of 165%. Besides, the figures for the z-score in assay [3] (setting [10]), in assay [3] (setting [11]) and in assay [3] (setting [12]) were -1.79, -1.02 and 1.46, respectively. Also, in [5], the fluorescence slope was -0.486 (inactive). In addition, the NADPH fluorescence slope in [6] was -8.5e-05 (inactive). For the same compound, the slope in assay [7] was 0.00493 (inactive). Also, the compound was called inactive in assay [8].
`CCn1cc(C(=O)NCCc2ccccc2)c(=O)c2cc(F)c(N3CCN(C)CC3)cc21`: in [1], the cell count stood at 483. The inhibition was -8.4% (inactive) in assay [1], -187% (inactive) in assay [2], -8.95% (inactive) in assay [4] and 23.3% (inactive) in assay [9]. This compound displayed a nuclei count in assay [2] of 186%. Besides, the z-score in assay [3] (setting [10]) is -0.562; in [3] (setting [11]), 1.62; in [3] (setting [12]), 1.38. The fluorescence slope in assay [5] is -0.321 (inactive). Moreover, the NADPH fluorescence slope in [6] was -1.5e-05 (inactive). In addition, the slope in assay [7] is 0.00526 (inactive). Moreover, the compound was classed as inactive in assay [8].
On to `CN(C)C/C(Cl)=C(\Cl)c1ccccc1`, for which the cell count in [1] turned out to be 584. Besides, the inhibition in assay [1] was -0.1% (inactive); in assay [2] it was -20.3% (inactive); in assay [4] it was 4.25% (inactive); in assay [9], 10.7% (inactive). The nuclei count in [2] was found to be 159%. Moreover, the z-score is -1.42 in assay [3] (setting [10]), -0.391 in [3] (setting [11]) and 0.439 in [3] (setting [12]). In assay [5], the fluorescence slope is -0.53 (inactive). Also, the NADPH fluorescence slope in assay [6] was -6.5e-05 (inactive). The slope in assay [7] is 0.00503 (inactive). The compound was classed as inactive in [8].
Regarding `CCCCC1CC1C(=O)Nc1ccc(OC)c(OC)c1` (stereo unspecified), the cell count in assay [1] was found to be 421. The inhibition was -0.9% (inactive) in assay [1], -42.1% (inactive) in assay [2], -8.95% (inactive) in assay [4] and 22% (inactive) in [9]. Moreover, in assay [2], the nuclei count amounted to 190%. Also, the z-score in assay [3] (setting [10]) is -1.27; in [3] (setting [11]), -0.533; in assay [3] (setting [12]) it was 0.586. In addition, in [5], the fluorescence slope is -0.39 (inactive). In addition, the NADPH fluorescence slope in assay [6] was -2.3e-05 (inactive). In addition, in assay [7], the slope was 0.00756 (inactive). Moreover, the call in assay [8] was inactive.
`CC/C(=N\O)c1ccc(OC)c(OC)c1`: the cell count in assay [1] turned out to be 328. In addition, the inhibition in assay [1] was -13.3% (inactive); in [2] it was -106% (inactive); in assay [4], 1.75% (inactive); in assay [9], 13.3% (inactive). In [2], the nuclei count turned out to be 159%. For the same compound, the results for the z-score in assay [3] (setting [10]), in [3] (setting [11]) and in assay [3] (setting [12]) were -0.778, -1.02 and 1.01, respectively. Further, the fluorescence slope in [5] is -0.423 (inactive). For the same compound, in assay [6], the NADPH fluorescence slope was -0.000183 (inactive). Besides, the slope in assay [7] was 0.00545 (inactive). Moreover, in assay [8], the outcome was inactive.
As to `Nc1nnc(CSc2ccc(Cl)cc2)s1`, the cell count in assay [1] was 605. The inhibition is -14% (inactive) in assay [1], 33.5% (inactive) in assay [2], -7.86% (inactive) in [4] and 6.7% (inactive) in assay [9]. The same compound registered a nuclei count in [2] of 171%. Besides, the z-score in [3] (setting [10]) is 0.155; in assay [3] (setting [11]) it was -0.0933; in assay [3] (setting [12]), -0.139. The fluorescence slope in assay [5] was -0.369 (inactive). Besides, the NADPH fluorescence slope in assay [6] was -4.8e-05 (inactive). In assay [7], the slope is 0.00734 (inactive). Besides, the compound was classed as inactive in assay [8].
On to `CCC1(C)Cc2c(sc3c2c(=O)n(C)c2nnc(SCc4ccc5c(c4)OCO5)n32)CO1` (stereo unspecified), for which the cell count in assay [1] turned out to be 497. Further, the inhibition is -11% (inactive) in assay [1], 34% (inactive) in [2], 22.3% (inactive) in assay [4] and 46.1% (inactive) in assay [9]. Besides, the nuclei count in [2] was 98.6%. In addition, the results for the z-score in assay [3] (setting [10]), in assay [3] (setting [11]) and in [3] (setting [12]) were 1.16, 0.737 and -1.44, respectively. Besides, the fluorescence slope in assay [5] was -0.418 (inactive). Moreover, in assay [6], the NADPH fluorescence slope was 9.4e-07 (inactive). In addition, the slope in assay [7] is 0.00552 (inactive). For the same compound, in assay [8], the compound was called inactive.

The inhibition is the relative decrease from the control value, in per cent.
